Screens as filed in PubChem.
Shown are actives, neighbours in structure and some others; about 1.8% of the full set was active somewhere.
STAT3 activator: increases IL-6 driven STAT3 reporter signal. hit rate 0.91% among 190,000. activation (% of control), % at 5.6 µM. U3A cells, IL-6 STAT3-luciferase reporter, luminescence; 100% = signal with IL-6 EC80 alone;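 active means activation above the screen-wide mean of compound activation plus 3 SD, cut at about 130% in these data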;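 further: 0% = background luminescence of wells with medium and substrate only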
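Material: STAT1-lacking human U3A cells, STAT3 luciferase reporter | Benchmarks: IL-6-only wells as 100% reference | Probe or stimulus: IL-6 (33 ng/mL) | Timing: Compound 1 h, then IL-6 6 h at 37 °C | Detection: Luminescence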
PPC-1+TRAIL kill: PPC-1 cancer cell killing with TRAIL present. hit rate 0.41% among 220,000. cell killing (% activity), % at 4 µM or 5 µM. PPC-1 cells + TRAIL, ATPLite viability luminescence;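 active means cell killing above 50% in the first pass at 4 µM, then a duplicate retest at 5 µM averaging 50% or more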;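 further: plate controls were cells with TRAIL plus DMSO for no effect and medium-only wells lacking cells for full effect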
STAT3 blocker: inhibitors of IL-6 induced STAT3 signaling; U3A cells, IL-6 STAT3-luciferase reporter, luminescence; host cell line lacks STAT1; hit rate 0.89% among 190,000; inhibition, % at 5.5 µM;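 active means inhibition above the mean inhibition across all screened compounds plus 3 SD, cut at about 44% in these data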;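 further: 0% = DMSO only wells and 100% = 100 µM nifuroxazide control wells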
STAT1 blocker: inhibitors of IFN-gamma induced STAT1 signaling; hit rate 0.35% among 200,000; inhibition, % at 5.5 µM; NIH 3T3 STAT1-luciferase reporter, luminescence;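 active means inhibition above a set limit, the mean inhibition across all tested compounds plus 3 SD, cut at about 34% in these data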;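 further: 0% = IFN-gamma with DMSO and 100% = IFN-gamma with 300 µM nifuroxazide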
TRAIL sens C8: sensitizes caspase-8 expressing cells to TRAIL. inhibition (viability loss, TRAIL sensitization), % at 10 µM. NB7+C8 cells + TRAIL, ATPlite viability luminescence. hit rate 1% among 360,000. AID 624354;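 active means compounds causing at least 50% loss of cell viability in the single-dose screen, relative to plate controls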
* marks the source's active call; other numbers are inactive results; nt = no result given; ! = not confirmed by another sample.

SMILES	STAT3 activator	PPC-1+TRAIL kill	STAT3 blocker	STAT1 blocker	TRAIL sens C8
CC(=O)c1c(C)[nH]c(C(=O)OCCCCN2C(=O)c3ccccc3C2=O)c1C	32	14	86*	33	21
CC1=C(C(=O)OCC2CCCO2)C(c2coc3ccc(C)cc3c2=O)C2=C(CCCC2=O)N1 (stereo not given)	114	-6	-11	2	2
Cc1cc(C(=O)COC(=O)c2cccnc2Cl)c(C)n1C	nt	nt	nt	nt	64*
Oc1cccc(/C=N/NC(=S)Nc2cccnc2)c1O	89	27	12	10	56*
O=c1cc(-c2c(F)c(F)c(F)c(F)c2F)oc2ccccc12	94	-2	14	0	77*
CCn1c(C)cc(C(=O)COC(=O)c2cccnc2SC)c1C	nt	nt	nt	nt	19
C[C@@H]1CN([C@H](C)CO)C(=O)CCCn2nncc2CO[C@H]1CN(C)Cc1cccc(C(F)(F)F)c1	nt	nt	nt	nt	1
Cc1cc(C)cc(NC(=O)c2cc(C)n(Cc3cccs3)c2C)c1	nt	42	nt	nt	51*
CNc1cncc(-c2cccc(C(=O)NC3CC3)c2)n1	nt	nt	nt	nt	19
N#Cc1ccc(OCC(=O)Nc2nc(-c3cccnc3)cs2)cc1	nt	nt	nt	nt	7
COc1cc(-c2cc(C(=O)N3CCN(c4ccccn4)CC3)c3ccccc3n2)cc(OC)c1OC	98	nt	7	23	20
COc1ccccc1-c1cc(N)n[nH]1	104	-10	1	-8	2
CN(C)CCNC(=O)c1cccc(-c2cc(NC=O)c3ncc(-c4cccc(C(F)(F)F)c4)n3c2)c1	nt	nt	nt	nt	79*
CC1CCCN(C(=O)c2cc3c(-c4ccc(Cl)cc4)nn(C)c3s2)C1 (stereo not given)	119	nt	-18	-1	10
CCCCC[C@H](C)N1C[C@H](COCc2ccccc2)Oc2cc(N3CCC[C@H]3COC)ccc2S1(=O)=O	nt	nt	nt	nt	5
CCOC(=O)C1=C(C)OC(=Cc2ccc(OC)cc2)C1=O	nt	nt	nt	nt	70*
O=C(Nc1ccc(OCC(=O)N2CCOCC2)cc1)c1ccccc1F	nt	nt	nt	nt	61*
CCOc1ccc(NC(=O)Nc2cccs2)cc1	92	46	16	-25	51*
Cc1cc(C)c(S(=O)(=O)/N=C2\C=C(Nc3ccc(C(=O)O)cc3)C(=O)c3ccccc32)c(C)c1	nt	nt	nt	nt	58*
Cc1cc(NC(=O)C2(C)CCN2C(C)C)c2ccccc2n1 (stereo not given)	nt	nt	nt	nt	-4
Cc1ccc(NC2=CC(=O)C(=O)c3ccccc32)cc1	105	49	-2	-22	91*
CN(C)c1ccc(C(=O)c2ccc(N(C)C)c3ccccc23)cc1	146*	19	-52	-32	-15
COC(=O)c1cc2c(s1)-c1cc(F)ccc1OC2	nt	15	nt	nt	-3
CN(Cc1cnc2nc(N)nc(N)c2n1)c1ccc(C(=O)N[C@@H](CCC(=O)O)C(=O)O)cc1	nt	nt	nt	nt	85*!
CC(C)CNC(=O)c1nn(Cc2ccccc2)c(=O)c2ccccc12	nt	nt	nt	nt	-9
SMILES	STAT3 activator	PPC-1+TRAIL kill	STAT3 blocker	STAT1 blocker	TRAIL sens C8
O=C(NCc1ccco1)c1ccc([N+](=O)[O-])o1	97	24	6	4	10
CCS(=O)(=O)c1ncc(Cl)c(C(=O)Nc2ccccc2OC)n1	nt	nt	nt	nt	89*
Cc1cccc(C(=O)O/N=C(\N)c2ccc(Br)cc2)c1	122	1	-25	-23	35
CC1=C(C(=O)OCC2CCCO2)C(c2coc3ccc(Cl)cc3c2=O)C2=C(CCCC2=O)N1 (stereo not given)	134*	-1	-27	8	-9
COc1ccccc1C(C(=O)NC1CCCC1)N(C(=O)c1csnn1)C1CC1 (stereo not given)	nt	nt	nt	nt	-8
Cn1c2ccccc2c(=O)c2cc(C#CC3(O)CCCCC3)ccc21	nt	nt	nt	nt	92*
Cc1cccc(CN2CCC(CNC(=O)CSc3cc(=O)n(C)c4cc(Cl)ccc34)CC2)c1	nt	4	nt	nt	9
Cc1ccc(Nc2nc(CSc3nnc(-c4ccncc4)n3C)cs2)cc1	70	72*	38	6	76*
CC(C)(C)OC(=O)NCCCC[C@H](NC(=O)c1nc[nH]c1C(=O)N[C@@H](CCCCNC(=O)OC(C)(C)C)C(=O)OC(C)(C)C)C(=O)OC(C)(C)C	nt	5	nt	nt	37
Cc1ccc2c(c1)CCCN2C(=O)c1cc(C)on1	nt	nt	nt	nt	-14
CS(=O)(=O)N1N=C(c2cccs2)CC1c1ccccc1O (stereo not given)	102	-4	0	-2	-6
O=S1(=O)CCOC[C@H](CC2CCCCC2)N1Cc1ccccc1Br	nt	nt	nt	nt	-17
COc1ccc(C(=O)COC(=O)c2sc(C)nc2C)cc1Cl	nt	nt	nt	nt	1
CN(CC1CCCO1)S(=O)(=O)c1ccc(C(=O)Nc2nc3cc4c(cc3s2)OCO4)cc1 (stereo not given)	37	nt	82*	7	35
Cc1cc(C2=NNC(=NC3CC3)SC2)c(C)n1Cc1ccco1	29	-5	85*	52*	32
Cc1cccnc1Sc1c([N+](=O)[O-])ncn1C	103	10	-3	-8	-4
O=[N+]([O-])c1ccc(Cl)c(S(=O)(=O)Nc2cccc(-c3ccc(N4CCOCC4)nn3)c2)c1	nt	nt	nt	nt	58*
CN(c1ccccc1)S(=O)(=O)c1ccc(NC(=O)c2ccccc2)cc1	105	-3	-3	-21	-5
Cn1c(CNc2ccc(Cl)cc2)nc2ccccc21	163*	12	-71	-47	26
COc1ccc(C2C(C(=O)c3ccccc3)N3c4ccccc4C=CC3C2[N+](=O)[O-])cc1 (stereo not given)	133*	10	-38	0	4
CCOC(=O)c1sc(NC(=O)c2cc(-c3ccccc3C)nc3ccccc23)c(C#N)c1C	105	22	-2	8	61*
C(=C\c1nnc2c3ccccc3ncn12)/c1ccccc1	145*	36	-49	-54	12
C=CCOc1ccc(/C=C/C(=O)OCC(=O)N2CCN(C(C)=O)CC2)cc1	nt	nt	nt	nt	9
COc1cccc(NC(=O)c2nc(S(C)(=O)=O)ncc2Cl)c1	nt	nt	nt	nt	66*
CNC(=O)c1c(NC(=O)CCS(=O)(=O)c2ccc(C)cc2)sc(C)c1C	nt	nt	nt	nt	-23
SMILES	STAT3 activator	PPC-1+TRAIL kill	STAT3 blocker	STAT1 blocker	TRAIL sens C8
CSC(=Nc1ccccc1)N=C(SCc1ccccc1)N(C)C	nt	nt	nt	nt	91*
COc1ccc(C(C[N+](=O)[O-])c2c(-c3ccccc3)cc3ccccn23)cc1OC (stereo not given)	90	10	12	-7	11
O=C(Nc1ccccn1)c1ccc(C(=O)Nc2ccccn2)cc1	nt	nt	nt	nt	16
CC(C)c1ccc2oc(-c3cc(N)ccc3O)nc2c1	71	28	36	-17	66*
CCCCOc1ccc(C(=O)N(Cc2ccco2)C2CCS(=O)(=O)C2)cc1 (stereo not given)	nt	nt	nt	nt	-11
COc1ccccc1NS(=O)(=O)c1ccc(C)c(C(=O)NC2=NCCS2)c1	nt	nt	nt	nt	-9
Cc1cccc(C)c1NC(=O)C(C)NCc1cccs1 (stereo not given)	nt	nt	nt	nt	-6
COc1cccc(C(=O)/C=C/Nc2cc(C)ccc2O)c1	124	16	-25	-37	55*
Cc1ccc(OCCC(=O)OC(C)C(=O)NC2CC2)cc1 (stereo not given)	nt	nt	nt	nt	-11
Cc1ccc(C(=O)Nc2cccc(C(=O)O)c2)cc1S(=O)(=O)N1CCOCC1	81	4	23	19	2
CS(=O)(=O)c1nc(-c2cccs2)cc(C(F)(F)F)n1	90	-26	13	50*	nt
COc1cc2c(c(O)c1OC)C1Cc3ccc(OC)c(OC)c3CN1CC2 (stereo not given)	nt	nt	nt	nt	0
O=C(COC(=O)c1ccccn1)c1cccc(Br)c1	nt	nt	nt	nt	-9
